Source: ChEMBL document CHEMBL1140909 (J Med Chem, 2009)
Active and inactive are the calls of the source. The calls are words filed in the database; no cut-off is given here.

Columns and labels:
[1] = biological target: 72 kDa type IV collagenase (Homo sapiens) (UniProt P08253); experiment: Stimulation of MMP2 activity in CB1 receptor knockout HUVEC assessed as increase in enzyme activity at 1 uM relative to control; format: cell-based
Procedure, shortened: (§1)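 HUVEC or CB1 siRNA-knockdown HUVEC (electroporated, 1.5 µg siRNA) grown to 90% confluence in six-well plates, treated with drug (optionally with 1 µM O-1918) with or without UV irradiation (1-15 min, 280-315 nm), 24 h at 37 °C. Conditioned media mixed with DQ gelatin (6 µg/mL), 24 h at 37 °C dark; fluorescence 485/530 nm against collagenase standard curve; triplicate; percent over vehicle, mean ± SEM of three experiments.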

[2] = biological target: 72 kDa type IV collagenase (Homo sapiens) (UniProt P08253); experiment: Stimulation of MMP2 activity in CB1 receptor knockout HUVEC assessed as increase in enzyme activity at 10 nM relative to control; format: cell-based; procedure, shortened: as §1
[3] = biological target: Matrix metalloproteinase-9 (Homo sapiens) (UniProt P14780); experiment: Stimulation of MMP9 activity in HUVEC assessed as increase in enzyme activity at 1 uM relative to control; format: cell-based; procedure, shortened: as §1
Matrix metalloproteinase-9 (Homo sapiens), sequence (P14780 whole entry): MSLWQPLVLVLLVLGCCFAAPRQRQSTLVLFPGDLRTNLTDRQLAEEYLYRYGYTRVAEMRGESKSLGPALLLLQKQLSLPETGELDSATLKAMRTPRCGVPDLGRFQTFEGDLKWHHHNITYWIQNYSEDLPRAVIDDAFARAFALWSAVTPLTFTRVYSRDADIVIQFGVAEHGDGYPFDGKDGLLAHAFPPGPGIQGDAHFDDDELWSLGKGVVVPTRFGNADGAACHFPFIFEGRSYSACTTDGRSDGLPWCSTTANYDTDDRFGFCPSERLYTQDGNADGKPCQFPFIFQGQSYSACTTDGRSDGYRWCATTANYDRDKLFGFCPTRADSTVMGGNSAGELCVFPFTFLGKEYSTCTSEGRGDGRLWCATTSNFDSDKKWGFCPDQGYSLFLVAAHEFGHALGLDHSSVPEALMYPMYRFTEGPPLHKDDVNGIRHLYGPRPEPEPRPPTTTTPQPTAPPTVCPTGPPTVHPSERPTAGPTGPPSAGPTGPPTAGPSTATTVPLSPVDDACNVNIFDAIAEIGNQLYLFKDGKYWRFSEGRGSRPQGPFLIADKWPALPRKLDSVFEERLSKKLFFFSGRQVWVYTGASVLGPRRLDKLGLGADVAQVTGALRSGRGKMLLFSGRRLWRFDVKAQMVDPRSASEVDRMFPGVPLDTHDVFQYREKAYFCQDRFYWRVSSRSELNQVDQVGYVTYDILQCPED

[4] = biological target: 72 kDa type IV collagenase (Homo sapiens) (UniProt P08253); experiment: Stimulation of MMP2 activity in CB1 receptor knockout HUVEC assessed as increase in enzyme activity at 100 nM relative to control; format: cell-based; procedure, shortened: as §1
[5] = biological target: Matrix metalloproteinase-9 (Homo sapiens) (UniProt P14780); experiment: Stimulation of MMP9 activity in CB1 receptor knockout HUVEC assessed as increase in enzyme activity at 1 uM relative to control; format: cell-based; procedure, shortened: as §1
[6] = biological target: Matrix metalloproteinase-9 (Homo sapiens) (UniProt P14780); experiment: Stimulation of MMP9 activity in HUVEC assessed as increase in enzyme activity at 10 nM relative to control; format: cell-based; procedure, shortened: as §1
[7] = biological target: Matrix metalloproteinase-9 (Homo sapiens) (UniProt P14780); experiment: Stimulation of MMP9 activity in CB1 receptor knockout HUVEC assessed as increase in enzyme activity at 10 nM relative to control; procedure, shortened: as §1
[8] = biological target: Matrix metalloproteinase-9 (Homo sapiens) (UniProt P14780); experiment: Stimulation of MMP9 activity in CB1 receptor knockout HUVEC assessed as increase in enzyme activity at 100 nM relative to control; procedure, shortened: as §1
[9] = biological target: 72 kDa type IV collagenase (Homo sapiens) (UniProt P08253); experiment: Stimulation of MMP2 activity in HUVEC assessed as increase in enzyme activity at 1 uM relative to control; procedure, shortened: as §1
[10] = biological target: 72 kDa type IV collagenase (Homo sapiens) (UniProt P08253); experiment: Stimulation of MMP2 activity in HUVEC assessed as increase in enzyme activity at 100 nM relative to control; procedure, shortened: as §1
[11] = biological target: Matrix metalloproteinase-9 (Homo sapiens) (UniProt P14780); experiment: Stimulation of MMP9 activity in HUVEC assessed as increase in enzyme activity at 100 nM relative to control; procedure, shortened: as §1
[12] = biological target: 72 kDa type IV collagenase (Homo sapiens) (UniProt P08253); experiment: Stimulation of MMP2 activity in HUVEC assessed as increase in enzyme activity at 10 nM relative to control; format: cell-based; procedure, shortened: as §1
[13] = system: HUVEC; experiment: Increase in cell migration of irradiated HUVEC at 100 nM relative to control; format: functional, Homo sapiens
Procedure, shortened: (§2)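 Cells harvested with versene, resuspended in RPMI 1640 with 0.1% BSA; 30 000 cells loaded in bottom well of 48-well microchemotaxis chamber under collagen IV-coated (0.1 mg/mL) 10 µm polyester filter, inverted 2 h at 37 °C; upper wells given drug in RPMI/0.1% BSA, 6 h at 37 °C. Filters fixed and stained with Diff-Quick; migrated cells counted at well centre, ×20. UV irradiation 1-15 min at 280-315 nm, 10 in. distance.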

[14] = biological target: Cannabinoid receptor 1 (Homo sapiens, UniProt P21554); experiment: Displacement of [3H]CP-55-940 from human recombinant CB1 receptor expressed in COS cells; format: cell-based
Cannabinoid receptor 1, sequence (P21554 whole entry): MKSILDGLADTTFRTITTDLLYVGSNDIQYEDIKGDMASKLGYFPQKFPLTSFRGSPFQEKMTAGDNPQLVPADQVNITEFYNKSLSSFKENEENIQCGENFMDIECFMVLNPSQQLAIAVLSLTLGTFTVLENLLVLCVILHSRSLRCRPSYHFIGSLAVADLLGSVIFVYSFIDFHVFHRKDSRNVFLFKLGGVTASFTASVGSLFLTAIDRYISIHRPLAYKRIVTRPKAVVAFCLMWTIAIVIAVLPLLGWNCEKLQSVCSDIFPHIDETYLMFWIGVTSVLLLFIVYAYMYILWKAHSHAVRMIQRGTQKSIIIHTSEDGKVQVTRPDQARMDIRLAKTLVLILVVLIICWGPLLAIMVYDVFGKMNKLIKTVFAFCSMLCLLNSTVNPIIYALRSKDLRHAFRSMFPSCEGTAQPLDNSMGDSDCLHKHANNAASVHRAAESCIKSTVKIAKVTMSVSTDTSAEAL

[15] = system: HUVEC; experiment: Stimulation of angiogenesis of CB1 receptor knockout irradiated HUVEC assessed as increase in cord length formation after 36 hrs by Matrigel based tube formation assay; format: functional, cell-based; conditions: Homo sapiens
Procedure, shortened: (§3)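 HUVEC or CB1 siRNA-knockdown HUVEC at 90% confluence harvested with versene, spun 600g 5 min, resuspended in serum-free RPMI 1640 with drug (optionally 1 µM O-1918); 40 000 cells/well on gelled 1:1 RPMI/Matrigel, with or without UV irradiation, 36 h at 37 °C. Fixed with Diff-Quick; total tube length from three random 10× fields; triplicate, three experiments; percent increase over vehicle, mean ± SEM; bFGF 5 ng/mL positive control.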

[16] = system: HUVEC; experiment: Stimulation of angiogenesis of CB1 receptor knockout HUVEC assessed as increase in cord length formation after 36 hrs by Matrigel based tube formation assay; format: functional; procedure, shortened: as §3
[17] = biological target: Cannabinoid receptor 2 (Homo sapiens, UniProt P34972); experiment: Displacement of [3H]CP-55-940 from human recombinant CB2 receptor expressed in COS cells; format: cell-based
Cannabinoid receptor 2, sequence (P34972 whole entry): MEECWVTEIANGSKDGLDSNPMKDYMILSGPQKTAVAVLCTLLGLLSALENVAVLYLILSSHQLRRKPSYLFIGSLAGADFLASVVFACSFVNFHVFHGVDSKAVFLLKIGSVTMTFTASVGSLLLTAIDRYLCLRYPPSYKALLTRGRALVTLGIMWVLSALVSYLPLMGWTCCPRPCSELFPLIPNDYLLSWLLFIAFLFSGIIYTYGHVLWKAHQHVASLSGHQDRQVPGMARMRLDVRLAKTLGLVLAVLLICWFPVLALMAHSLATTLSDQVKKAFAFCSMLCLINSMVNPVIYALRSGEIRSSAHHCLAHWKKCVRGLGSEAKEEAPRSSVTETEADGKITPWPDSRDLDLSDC

[18] = system: HUVEC; experiment: Increase in cell migration of irradiated HUVEC at 1 uM relative to control; format: functional, Homo sapiens; procedure, shortened: as §2
[19] = system: HUVEC; experiment: Increase in cell migration of irradiated HUVEC at 10 nM relative to control; format: functional, Homo sapiens; procedure, shortened: as §2
[20] = biological target: 72 kDa type IV collagenase (Homo sapiens) (UniProt P08253); experiment: Stimulation of MMP2 activity in CB1 receptor knockout HUVEC assessed as increase in enzyme activity in presence of 1 uM anandamide receptor antagonist O-1918 relative to control; format: functional, cell-based; procedure, shortened: as §1
[21] = biological target: Matrix metalloproteinase-9 (Homo sapiens) (UniProt P14780); experiment: Stimulation of MMP9 activity in CB1 receptor knockout HUVEC assessed as increase in enzyme activity in presence of 1 uM anandamide receptor antagonist O-1918 relative to control; format: functional, cell-based; procedure, shortened: as §1
[22] = system: HUVEC; experiment: Stimulation of angiogenesis of irradiated CB1 receptor knockout HUVEC assessed as increase in cord length formation after 36 hrs at 100 nM by Matrigel based tube formation assay; format: functional, Homo sapiens; procedure, shortened: as §3
[23] = system: HUVEC; experiment: Stimulation of angiogenesis of irradiated CB1 receptor knockout HUVEC assessed as increase in cord length formation after 36 hrs at 10 nM by Matrigel based tube formation assay; format: functional, Homo sapiens; procedure, shortened: as §3
[24] = system: HUVEC; experiment: Stimulation of angiogenesis of irradiated CB1 receptor knockout HUVEC assessed as increase in cord length formation after 36 hrs at 1 uM in presence of 1 uM anandamide receptor antagonist O-1918 by Matrigel based tube formation assay; format: functional, cell-based; conditions: Homo sapiens; procedure, shortened: as §3
[25] = system: HUVEC; experiment: Stimulation of angiogenesis of irradiated HUVEC assessed as increase in cord length formation after 36 hrs by Matrigel based tube formation assay; format: functional, cell-based; conditions: Homo sapiens; procedure, shortened: as §3
[26] = system: HUVEC; experiment: Stimulation of angiogenesis of HUVEC assessed as increase in cord length formation after 36 hrs by Matrigel based tube formation assay; format: functional, cell-based; conditions: Homo sapiens; procedure, shortened: as §3
[27] = system: HUVEC; experiment: Stimulation of angiogenesis of irradiated CB1 receptor knockout HUVEC assessed as increase in cord length formation after 36 hrs at 1 uM by Matrigel based tube formation assay; format: functional, Homo sapiens; procedure, shortened: as §3

72 kDa type IV collagenase (Homo sapiens), sequence (P08253 110-660 limits assumed): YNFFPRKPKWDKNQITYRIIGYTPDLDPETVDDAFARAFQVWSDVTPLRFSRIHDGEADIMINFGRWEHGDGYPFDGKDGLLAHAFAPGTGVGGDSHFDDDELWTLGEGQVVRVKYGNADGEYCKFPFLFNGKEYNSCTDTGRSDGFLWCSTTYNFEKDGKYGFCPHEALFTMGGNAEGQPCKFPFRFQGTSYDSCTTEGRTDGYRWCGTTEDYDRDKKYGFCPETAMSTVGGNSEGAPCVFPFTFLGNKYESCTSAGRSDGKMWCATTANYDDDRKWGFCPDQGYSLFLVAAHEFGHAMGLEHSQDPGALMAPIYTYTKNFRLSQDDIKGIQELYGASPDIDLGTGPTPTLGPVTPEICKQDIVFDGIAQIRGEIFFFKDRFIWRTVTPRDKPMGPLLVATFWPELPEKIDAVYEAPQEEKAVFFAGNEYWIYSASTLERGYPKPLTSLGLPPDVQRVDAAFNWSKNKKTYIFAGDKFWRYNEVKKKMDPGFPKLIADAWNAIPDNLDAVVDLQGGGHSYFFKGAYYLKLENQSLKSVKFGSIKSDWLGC

Structure (SMILES) | Activity [1] | Activity [2] | Activity [3] | Activity [4] | Activity [5] | Activity [6] | Activity [7] | Activity [8] | Activity [9] | Activity [10] | Activity [11] | Activity [12] | Activity [13] [%] | Activity [15] | Activity [18] [%] | Activity [19] [%] | Activity [20] | Activity [21] | further results
CCCCC/C=C\C/C=C\C/C=C\C/C=C\CCCC(=O)N[C@H](C)CO | 25% | 10% | 28% | 33% | 33% | 20% | 25% | 10% | 20% | 28% | 5% | 5% | – | – | – | – | – | – | –
C[C@H](CO)NC(=O)CCC/C=C\C/C=C\C/C=C\C/C=C\CCOC(=O)c1cccc2c1OC(C)(C(C)(C)C)O2 (stereo partly drawn) | inactive | inactive | inactive | inactive | inactive | inactive | inactive | inactive | inactive | inactive | inactive | inactive | 40 | Active | 55 | 27 | inactive | inactive | Ki [14]: 2.8 µM; Activity ([16]; Homo sapiens): Active; Ki [17]: 1.02 µM
C[C@H](CO)NC(=O)CCC/C=C\C/C=C\C/C=C\C/C=C\CCOC(=O)c1cc(I)ccc1N=[N+]=[N-] | inactive | inactive | inactive | inactive | inactive | inactive | inactive | inactive | inactive | inactive | inactive | inactive | 35 | Dose-dependent effect | 54 | 18 | inactive | inactive | Activity [22]: 30%; Activity [23]: 21%; Activity [24]: inactive; Activity [25]: Active; Activity [26]: Dose-dependent effect; Activity [27]: 47%; Activity [16]: 8%
